From ChEMBL document CHEMBL1123220, “Structure-activity studies of 16-methoxy-16-methyl prostaglandins” (1986) come the findings set out here.

For test [1], the system named is Cricetinae gen. sp. Briefly: (§1) Antifertility activity was determined in hamsters (two to six dose levels, 6-18 animals per group) treated subcutaneously (sc) from day 4 to day 6 of gestation. It is filed as functional, Mesocricetus auratus. An outline of the steps: (§2)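 Syrian Golden hamsters dosed sc on three consecutive days, gestation days 4 to 6. Two to six dose levels, 6–18 animals per group. Animals killed on day 10 of gestation, and implantation sites and live fetuses counted.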

Test [2] is described as follows: Ratio of ED50 for diarrhea to ID50 (antisecretory activity). The class given is functional.
The test system of test [3] is Rattus norvegicus. The experiment in a line: Compound was evaluated for antisecretion activity using stomach perfusion test in the anesthetized rat (iv administration). It is filed as functional. As to conditions: read-out: ID50 (the source's name).
In a further test the test system is Mus musculus. The experiment in a line: Compound was evaluated for diarrheal effect in mice (po administration). The class given is functional. The method, boiled down:
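Mice fasted 24 h, then given logarithmically graded oral doses of 100–4000 μg/kg. Animals caged singly on blotting paper for 1 h, and stool dampness spots scored on a 0–4 scale. ED50 calculated by the Miller–Tainter method.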

Test [4] concerns Cricetinae gen. sp. Briefly: Antifertility activity was determined in hamsters (two to six dose levels, 6-18 animals per group) treated subcutaneously (sc) from day 4 to day 6 of gestation. The class given is functional, Mesocricetus auratus. An outline of the steps:
as §2

In test [5] the test system is Rattus norvegicus. The experiment in a line: Compound was evaluated for antisecretion activity using stomach perfusion test in the anesthetized rat (ig administration). As to conditions: for ED50: Rattus norvegicus, Stomach, po, read-out: ID50 (the source's name). The class given is functional.
Test [6] deals with Rattus norvegicus. Briefly: Compound was evaluated for antisecretion activity using stomach perfusion test in the anesthetized rat (iv administration) in experiment 1. It is filed as functional. As to conditions: read-out: ID50 (the source's name). The method, boiled down: (§3)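 Stomach perfusion in anesthetized rats. Gastric hypersecretion driven by continuous iv histamine infusion at 1.5 mg/kg per hour. Compound given iv. ID50 read from a plot of response, as percent of control, against log dose.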

Test [7] relates to Rattus norvegicus. The experiment in a line: Compound was evaluated for antisecretion activity using stomach perfusion test in the anesthetized rat (iv administration) in experiment 2. It is filed as functional. Conditions: read-out: ID50 (the source's name). The method, boiled down: as §3
The subject of test [8] is Rattus norvegicus. Briefly: Compound was evaluated for antisecretion activity using stomach perfusion test in the anesthetized rat (iv administration); At the dose of 500 ug/kg, some animals died. It is filed as functional. Conditions: read-out: ID50 (the source's name).
In test [9] the test system is Cricetinae gen. sp. The test is described as §1. The class given is functional, Cricetulus griseus. An outline of the steps: as §2
The mark [10] stands for this setting: Mus musculus, po, read-out: ED50.

Molecules are shown by their SMILES.

With `CCCCC[C@H](O)/C=C/[C@H]1[C@H](O)CC(=O)[C@@H]1CCCCCCC(=O)O` [ALPROSTADIL], the ED50 is 1.8 mg/kg in the test on Cricetinae gen. sp. [1], 0.0285 mg/kg in the test on Rattus norvegicus [3] and 1.02 mg/kg with Mus musculus (setting [10]). The Ratio in test [2] amounted to 36.
As to `CCCC[C@@](C)(OC)[C@H](O)/C=C/C1[C@H](O)C[C@H](O)[C@@H]1C/C=C\CCCC(=O)OC` (some centres not stated), the ED50 in the test on Cricetinae gen. sp. [1] is 0.6 mg/kg; with Rattus norvegicus [3], 1.5 mg/kg; in the test on Mus musculus (setting [10]) it was 0.888 mg/kg.
Take `CCCC[C@@](C)(OC)[C@@H](O)/C=C/C1[C@H](O)CC(=O)[C@@H]1C/C=C\CCCC(=O)OC` (some centres not stated): the ED50 in the test on Cricetinae gen. sp. [4] was > 1 mg/kg.
Take `CCCCC(OC)[C@H](O)/C=C/C1[C@H](O)CC(=O)[C@@H]1CCCCCCC(=O)O` (some centres not stated): the ED50 with Rattus norvegicus [5] was > 0.1 mg/kg.
Consider `CCCC[C@](C)(OC)[C@@H](O)/C=C/C1[C@H](O)CC(=O)[C@@H]1CCCCCCC(=O)OC` (stereo in doubt; form 1), for which the ED50 with Rattus norvegicus [3] was > 3 mg/kg; in the test with Mus musculus, >4 mg/kg; with Cricetinae gen. sp. [4] it was > 2.5 mg/kg.
For `CCCC[C@@](C)(OC)[C@@H](O)/C=C/C1[C@H](O)C[C@H](O)[C@@H]1C/C=C\CCCC(=O)OC` (some centres not stated), the ED50 was > 4 mg/kg in the test on Cricetinae gen. sp. [1], > 2 mg/kg in the test on Rattus norvegicus [3] and > 4 mg/kg with Mus musculus (setting [10]).
Regarding `CCCC[C@](C)(OC)[C@@H](O)/C=C/C1[C@H](O)CC(=O)[C@@H]1CCCCCCC(=O)OC` (stereo in doubt; form 2), the ED50 in the test on Rattus norvegicus [6] worked out at 0.1 mg/kg; in the test with Rattus norvegicus [7], 0.3 mg/kg; in the test on Mus musculus, 0.774 mg/kg.
Take `CCCCC[C@H](O)/C=C/[C@@H]1[C@@H](C/C=C\CCCC(=O)O)[C@@H](O)C[C@H]1O` [DINOPROST]: the ED50 in the test on Rattus norvegicus [8] was > 0.3 mg/kg; in the test with Cricetinae gen. sp. [9] it was 0.06 mg/kg; with Mus musculus (setting [10]) it was 0.57 mg/kg.
`CCCC[C@@](C)(OC)[C@H](O)/C=C/C1[C@H](O)CC(=O)[C@@H]1CCCCCCC(=O)OC` (some centres not stated): the Ratio in test [2] came to 300. The ID50 in the test with Rattus norvegicus [5] came out at 15 µg/kg. In addition, the ED50 with Rattus norvegicus [5] is 0.015 mg/kg; in the test with Rattus norvegicus [3], 0.0045 mg/kg; in the test on Mus musculus (setting [10]), 1.35 mg/kg; in the test on Cricetinae gen. sp. [4], > 2.5 mg/kg.
Consider `CCCC[C@@](C)(OC)[C@H](O)/C=C/C1[C@H](O)CC(=O)[C@@H]1C/C=C\CCCC(=O)OC` (some centres not stated), for which the Ratio in [2] was found to be 105. Besides, the ED50 in the test on Rattus norvegicus [3] is 0.0072 mg/kg; with Mus musculus (setting [10]), 0.757 mg/kg; in the test with Cricetinae gen. sp. [4], > 1 mg/kg.
Take `CCCC[C@](C)(OC)[C@@H](O)/C=C/C1[C@H](O)CC(=O)[C@@H]1C/C=C\CCCC(=O)OC` (some centres not stated): the ED50 in the test with Rattus norvegicus [3] was 1.5 mg/kg; in the test with Mus musculus (setting [10]), 0.912 mg/kg; in the test on Cricetinae gen. sp. [4] it was > 1 mg/kg.
Turning to `CCCC[C@@H](OC)[C@H](O)/C=C/C1[C@H](O)CC(=O)[C@@H]1C/C=C\CCCC(=O)O` (some centres not stated), the ED50 with Rattus norvegicus [3] was > 0.05 mg/kg.
For the compound `CCCC[C@](C)(OC)[C@H](O)/C=C/C1[C@H](O)CC(=O)[C@@H]1C/C=C\CCCC(=O)OC` (some centres not stated), the results for the ED50 with Rattus norvegicus [3], in the test on Mus musculus (setting [10]) and with Cricetinae gen. sp. [4] were 0.5 mg/kg, 0.479 mg/kg and > 1 mg/kg, respectively.
As to `CCCC[C@](C)(OC)[C@H](O)/C=C/C1[C@H](O)C[C@H](O)[C@@H]1C/C=C\CCCC(=O)OC` (some centres not stated), the ED50 is 1.5 mg/kg in the test with Cricetinae gen. sp. [1], > 2 mg/kg in the test with Rattus norvegicus [3] and 1.81 mg/kg in the test with Mus musculus (setting [10]).
As to `CCCC[C@](C)(OC)[C@@H](O)/C=C/C1[C@H](O)C[C@H](O)[C@@H]1C/C=C\CCCC(=O)OC` (some centres not stated), the ED50 in the test with Cricetinae gen. sp. [1], in the test with Rattus norvegicus [3] and with Mus musculus (setting [10]) was > 4 mg/kg throughout.
Turning to `CCCCC[C@H](O)/C=C/[C@H]1[C@H](O)CC(=O)[C@@H]1C/C=C\CCCC(=O)O` [DINOPROSTONE], the ED50 in the test with Cricetinae gen. sp. [1] is 0.7 mg/kg; in the test with Rattus norvegicus [5] it was > 0.1 mg/kg; in the test with Rattus norvegicus [3] it was 0.026 mg/kg; in the test with Mus musculus (setting [10]), 1.5 mg/kg. Also, the Ratio in test [2] turned out to be 58.
In the case of `CCCC[C@@](C)(OC)[C@@H](O)/C=C/C1[C@H](O)CC(=O)[C@@H]1CCCCCCC(=O)OC` (some centres not stated), the values for the ED50 with Rattus norvegicus [3], in the test with Mus musculus (setting [10]) and in the test on Cricetinae gen. sp. [4] were > 1 mg/kg, > 4 mg/kg and > 2.5 mg/kg, respectively.
